Reference: ChEMBL document CHEMBL5678806, “NMS-P937, an orally available, specific small-molecule polo-like kinase 1 inhibitor with antitumor activity in solid and hematologic malignancies” (Mol Cancer Ther, 2012)
Calls of active or inactive are those of the source. No cut-off for these calls is given here.

Assays:
[1] = Inhibition of AUR1 (unknown origin) in presence of [gamma-33P]ATP; design: species or system Homo sapiens
[2] = Clearance in nu/nu mouse at 10 mg/kg, iv by LC-MS analysis; type: ADME, organism-based; details: in vivo
A-375 = assay: Antiproliferative activity against human A-375 cells assessed as inhibition of cell growth incubated for 72 hrs by cell-titer glo assay; type: functional, cell-based; details: A-375, 72 h
Outline: (§1)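 Cells seeded 10,000–30,000/cm² (adherent) or 100,000/mL (suspension) in medium with 10% fetal calf serum; after 24 h treated in duplicate with serial dilutions for 72 h. Viable cells read by CellTiter-Glo luminescence; IC50 from sigmoidal fit; at least two independent experiments.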

NCI-H838 = assay: Antiproliferative activity against human NCI-H838 cells assessed as inhibition of cell growth incubated for 72 hrs by cell-titer glo assay; type: functional, cell-based; details: NCI-H838, 72 h
Outline: (§2)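 Cells from ATCC or ECACC, kept in supplier-recommended medium with 1% penicillin-streptomycin at 37°C, 5% CO₂. Seeded at 10,000–30,000/cm² (adherent) or 100,000/mL (nonadherent) in medium with 10% fetal calf serum. Dosed after 24 h in duplicate with serial dilutions. Viable cells read by CellTiter-Glo 72 h later. IC50 from sigmoidal fit. At least two independent experiments.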

[3] = Antiproliferative activity against human AML-NS8 cells assessed as inhibition of cell growth incubated for 72 hrs by cell-titer glo assay; type: functional, cell-based; details: AML-NS8, 72 h; outline: as §1
[4] = molecular target: Serine/threonine-protein kinase PAK 4 (Homo sapiens, UniProt O96013); assay: Inhibition of PAK4 (unknown origin) in presence of [gamma-33P]ATP
NCI-H526 = assay: Antiproliferative activity against human NCI-H526 cells assessed as inhibition of cell growth incubated for 72 hrs by cell-titer glo assay; type: functional, cell-based; details: NCI-H526, 72 h; outline: as §2
1A9/ptx-22 = assay: Antiproliferative activity against human 1A9/ptx-22 cells assessed as inhibition of cell growth incubated for 72 hrs by cell-titer glo assay; type: functional, cell-based; details: 1A9/ptx-22, 72 h; outline: as §1
Casein kinase 2 = Casein kinase 2 (Homo sapiens, UniProt P67870+P68400+P19784+Q8NEV1); assay: Inhibition of CK2 (unknown origin) at 10 micromol/L in presence of [gamma-33P]ATP relative to control; type: protein assay; details: dose 10.0 µmol/L
NALM-6 = assay: Antiproliferative activity against human NALM-6 cells assessed as inhibition of cell growth incubated for 72 hrs by cell-titer glo assay; type: functional, cell-based; details: NALM-6, 72 h; outline: as §2
COLO 205 = assay: Antiproliferative activity against human COLO 205 cells assessed as inhibition of cell growth incubated for 72 hrs by cell-titer glo assay; type: functional, cell-based; details: COLO 205, 72 h; outline: as §1
[5] = Antiproliferative activity against human NCI-H2110 cells assessed as inhibition of cell growth incubated for 72 hrs by cell-titer glo assay; type: functional, cell-based; details: NCI-H2110, 72 h; outline: as §2
[6] = Cmax in Beagle dog at 5 mg/kg, po by LC-MS analysis; type: ADME, organism-based, Canis lupus familiaris; details: in vivo
U2OS [7] = assay: Effect on cell morphology in human U2OS cells expressing GFP/alpha-tubulin fusion protein assessed as aberrant number of spindle poles at 1 uM incubated for 24 hrs by laser scanning confocal microscopy analysis; type: functional, cell-based
A2780 [8] = assay: Induction of cell cycle arrest in human A2780 cells assessed as accumulation of cells in G2/M phase by measuring Histone H3 phosphorylation on Ser10 incubated for 24 hrs by Western blotting analysis; type: functional, cell-based; details: dose 0.02-0.2 µmol/L
Outline: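 A2780 ovarian carcinoma cells treated 24 h with a range of concentrations, with DMSO and nocodazole controls. 20 µg protein extract separated by SDS-PAGE and immunoblotted with chemiluminescent detection. Probed for total and phospho-Thr210 PLK1, phospho-Ser10 histone H3, phospho-Thr199 NPM and phospho-Tyr15 CDK1. Total NPM, tubulin and total CDK1 served as loading controls.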

[9] = molecular target: Calcium/calmodulin-dependent protein kinase type 1 (Homo sapiens) (UniProt Q14012); assay: Inhibition of recombinant human CaMKI assessed as residual activity at 1 uM relative to control
[10] = molecular target: Ephrin type-B receptor 1 (Homo sapiens) (UniProt P54762); assay: Inhibition of N-terminal 6His-tagged recombinant human EphB1 (564 to end residues) expressed in baculovirus infected Sf21 cells assessed as residual activity at 0.1 uM relative to control
[11] = Clearance in male cynomolgus monkey at 5 mg/kg, iv by LC-MS analysis; type: ADME, organism-based, Macaca fascicularis; details: in vivo
[12] = molecular target: Tyrosine-protein kinase HCK (Homo sapiens) (UniProt P08631); assay: Inhibition of N-terminal 6His-tagged recombinant human Hck (230 to 497 residues) expressed in baculovirus infected Sf21 cells assessed as residual activity at 1 uM relative to control
U2OS [13] = assay: Induction of apoptosis in human U2OS cells assessed as colocalization of cells by measuring Histone H3 phosphorylation on Ser10 incubated for 24 hrs by DRAQ 5 staining based high content imaging assay relative to control; type: functional
HCC1937 = assay: Antiproliferative activity against human HCC1937 cells assessed as inhibition of cell growth incubated for 72 hrs by cell-titer glo assay; type: functional, cell-based; details: HCC1937, 72 h
Outline: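 Cells seeded at 10,000–30,000/cm² (adherent) or 100,000/mL (nonadherent) in medium with 10% fetal calf serum; after 24 h, treated in duplicate with serial dilutions for 72 h. Viable cell number read by CellTiter-Glo luminescence; IC50 from sigmoidal fit; at least two independent experiments.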

NHDF = assay: Cytotoxicity against human NHDF cells assessed as reduction in cell number at 0.5 to 1 uM incubated for 8 hrs followed by compound washout and measured after 24 to 48 hrs by cell titer glow assay; type: toxicity, cell-based; details: dose 0.5-1 µM
[14] = molecular target: Macrophage-stimulating protein receptor (Homo sapiens) (UniProt Q04912); assay: Inhibition of N-terminal GST-tagged recombinant human Ron (983 to end residues) expressed in baculovirus infected Sf21 cells assessed as residual activity at 1 uM relative to control
NCI-H889 = assay: Antiproliferative activity against human NCI-H889 cells assessed as inhibition of cell growth incubated for 72 hrs by cell-titer glo assay; type: functional, cell-based; details: NCI-H889, 72 h; outline: as §2
[15] = Antiproliferative activity against human COLO 206F cells assessed as inhibition of cell growth incubated for 72 hrs by cell-titer glo assay; type: functional, cell-based; outline: as §1
SN12C = assay: Antiproliferative activity against human SN12C cells assessed as inhibition of cell growth incubated for 72 hrs by cell-titer glo assay; type: functional, cell-based
A2780 [16] = assay: Induction of cell cycle arrest in human A2780 cells assessed as accumulation of cells at G2/M phase by measuring 4N DNA content incubated for 24 hrs by flow cytometry analysis; details: dose 20-200 nmol/L
[17] = molecular target: Serine/threonine-protein kinase NIM1 (Homo sapiens, UniProt Q8IY84); assay: Inhibition of NIM1 (unknown origin) in presence of [gamma-33P]ATP
[18] = Antiproliferative activity against human PL-21 cells assessed as inhibition of cell growth incubated for 72 hrs by cell-titer glo assay; type: functional, cell-based; details: PL-21, 72 h; outline: as §2
[19] = Cmax in Beagle dog at 5 mg/kg, iv by LC-MS analysis; type: ADME, organism-based, Canis lupus familiaris; details: in vivo

Chain of Ephrin type-B receptor 1 (Homo sapiens) (P54762 whole entry): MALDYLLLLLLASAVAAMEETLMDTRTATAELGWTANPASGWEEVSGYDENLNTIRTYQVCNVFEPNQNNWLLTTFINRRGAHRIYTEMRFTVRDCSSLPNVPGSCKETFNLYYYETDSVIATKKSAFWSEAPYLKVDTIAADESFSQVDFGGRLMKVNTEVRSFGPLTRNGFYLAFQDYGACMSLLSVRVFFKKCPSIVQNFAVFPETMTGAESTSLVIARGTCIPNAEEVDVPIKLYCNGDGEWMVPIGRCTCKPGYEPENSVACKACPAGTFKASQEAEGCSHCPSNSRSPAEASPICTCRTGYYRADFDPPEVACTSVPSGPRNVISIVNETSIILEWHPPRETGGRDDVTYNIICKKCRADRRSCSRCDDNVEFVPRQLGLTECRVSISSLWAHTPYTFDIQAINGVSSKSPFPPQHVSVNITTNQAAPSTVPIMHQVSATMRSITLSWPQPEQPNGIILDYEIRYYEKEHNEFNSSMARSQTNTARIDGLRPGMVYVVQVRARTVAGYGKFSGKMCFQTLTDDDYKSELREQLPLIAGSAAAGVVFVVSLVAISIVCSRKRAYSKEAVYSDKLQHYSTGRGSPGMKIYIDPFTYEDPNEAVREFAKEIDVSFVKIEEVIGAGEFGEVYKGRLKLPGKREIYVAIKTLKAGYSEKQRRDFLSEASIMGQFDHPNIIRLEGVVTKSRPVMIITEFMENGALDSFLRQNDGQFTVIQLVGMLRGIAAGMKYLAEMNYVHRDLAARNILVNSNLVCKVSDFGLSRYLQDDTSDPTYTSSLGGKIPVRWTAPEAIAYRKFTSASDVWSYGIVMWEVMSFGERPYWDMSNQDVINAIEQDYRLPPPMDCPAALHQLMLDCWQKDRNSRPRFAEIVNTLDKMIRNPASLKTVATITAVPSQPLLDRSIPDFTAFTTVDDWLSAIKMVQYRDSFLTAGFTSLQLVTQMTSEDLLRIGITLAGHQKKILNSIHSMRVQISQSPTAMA
Chain of Tyrosine-protein kinase HCK (Homo sapiens) (P08631 2-526 limits assumed): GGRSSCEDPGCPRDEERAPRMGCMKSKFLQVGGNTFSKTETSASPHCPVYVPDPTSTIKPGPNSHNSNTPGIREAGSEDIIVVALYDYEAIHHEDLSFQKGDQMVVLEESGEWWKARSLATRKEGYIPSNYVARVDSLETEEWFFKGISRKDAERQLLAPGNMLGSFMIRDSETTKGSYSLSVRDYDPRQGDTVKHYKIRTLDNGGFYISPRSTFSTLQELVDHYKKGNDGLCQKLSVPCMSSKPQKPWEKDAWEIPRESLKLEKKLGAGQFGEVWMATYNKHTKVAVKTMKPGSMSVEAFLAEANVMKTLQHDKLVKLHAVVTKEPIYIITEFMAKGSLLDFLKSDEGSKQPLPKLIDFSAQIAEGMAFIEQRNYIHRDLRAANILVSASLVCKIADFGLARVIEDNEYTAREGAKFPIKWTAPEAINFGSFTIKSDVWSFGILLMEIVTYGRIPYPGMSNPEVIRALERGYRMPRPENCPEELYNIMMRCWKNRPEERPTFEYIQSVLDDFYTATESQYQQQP
Chain of Serine/threonine-protein kinase PAK 4 (O96013 whole entry): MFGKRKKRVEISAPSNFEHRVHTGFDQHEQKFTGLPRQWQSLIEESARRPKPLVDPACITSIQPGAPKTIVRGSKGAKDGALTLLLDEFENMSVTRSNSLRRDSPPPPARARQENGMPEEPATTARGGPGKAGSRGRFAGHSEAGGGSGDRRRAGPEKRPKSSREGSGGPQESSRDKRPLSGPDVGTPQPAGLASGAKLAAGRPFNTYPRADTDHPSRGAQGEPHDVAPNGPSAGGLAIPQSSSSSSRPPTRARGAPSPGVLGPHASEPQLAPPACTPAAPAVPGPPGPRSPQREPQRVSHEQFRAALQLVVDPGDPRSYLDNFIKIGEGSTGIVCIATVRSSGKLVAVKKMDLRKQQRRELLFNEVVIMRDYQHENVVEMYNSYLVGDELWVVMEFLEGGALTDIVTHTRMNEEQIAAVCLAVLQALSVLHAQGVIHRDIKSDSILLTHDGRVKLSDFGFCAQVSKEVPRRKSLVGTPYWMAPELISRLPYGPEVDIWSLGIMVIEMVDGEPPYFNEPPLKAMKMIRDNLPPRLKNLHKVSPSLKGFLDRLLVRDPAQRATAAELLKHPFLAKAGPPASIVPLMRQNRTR
Chain of Calcium/calmodulin-dependent protein kinase type 1 (Homo sapiens) (Q14012 whole entry, looked up): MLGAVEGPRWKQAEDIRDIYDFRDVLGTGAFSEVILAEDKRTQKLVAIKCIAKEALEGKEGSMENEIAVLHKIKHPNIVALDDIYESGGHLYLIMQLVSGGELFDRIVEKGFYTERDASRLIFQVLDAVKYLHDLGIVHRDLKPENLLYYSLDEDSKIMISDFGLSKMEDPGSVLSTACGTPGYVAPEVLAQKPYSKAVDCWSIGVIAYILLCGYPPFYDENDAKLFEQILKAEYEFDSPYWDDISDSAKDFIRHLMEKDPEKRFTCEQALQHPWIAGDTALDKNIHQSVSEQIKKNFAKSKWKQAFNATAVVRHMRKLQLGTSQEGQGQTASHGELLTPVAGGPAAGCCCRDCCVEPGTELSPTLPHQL
Chain of Serine/threonine-protein kinase NIM1 (Q8IY84 whole entry): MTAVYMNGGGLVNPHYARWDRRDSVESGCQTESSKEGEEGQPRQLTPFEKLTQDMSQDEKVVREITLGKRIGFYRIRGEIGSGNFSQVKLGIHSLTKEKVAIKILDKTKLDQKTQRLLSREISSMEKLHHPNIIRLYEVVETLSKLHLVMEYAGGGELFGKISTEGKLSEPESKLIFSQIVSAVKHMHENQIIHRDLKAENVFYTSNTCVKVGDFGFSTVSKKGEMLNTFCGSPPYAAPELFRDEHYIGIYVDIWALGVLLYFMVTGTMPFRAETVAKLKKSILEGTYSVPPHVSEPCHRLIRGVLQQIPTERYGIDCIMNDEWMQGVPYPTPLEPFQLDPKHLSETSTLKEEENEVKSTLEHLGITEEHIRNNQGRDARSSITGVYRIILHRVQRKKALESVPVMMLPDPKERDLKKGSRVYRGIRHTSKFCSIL
Chain of Macrophage-stimulating protein receptor (Homo sapiens) (Q04912 25-304 limits assumed): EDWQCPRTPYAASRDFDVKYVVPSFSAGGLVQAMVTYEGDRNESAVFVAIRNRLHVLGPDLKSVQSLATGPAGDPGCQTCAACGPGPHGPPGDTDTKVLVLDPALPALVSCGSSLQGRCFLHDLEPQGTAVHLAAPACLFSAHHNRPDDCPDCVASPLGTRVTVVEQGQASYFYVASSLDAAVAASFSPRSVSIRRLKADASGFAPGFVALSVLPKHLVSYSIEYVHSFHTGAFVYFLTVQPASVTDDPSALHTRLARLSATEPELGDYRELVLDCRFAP
Chain of Macrophage-stimulating protein receptor (Homo sapiens) (Q04912 310-1400 limits assumed): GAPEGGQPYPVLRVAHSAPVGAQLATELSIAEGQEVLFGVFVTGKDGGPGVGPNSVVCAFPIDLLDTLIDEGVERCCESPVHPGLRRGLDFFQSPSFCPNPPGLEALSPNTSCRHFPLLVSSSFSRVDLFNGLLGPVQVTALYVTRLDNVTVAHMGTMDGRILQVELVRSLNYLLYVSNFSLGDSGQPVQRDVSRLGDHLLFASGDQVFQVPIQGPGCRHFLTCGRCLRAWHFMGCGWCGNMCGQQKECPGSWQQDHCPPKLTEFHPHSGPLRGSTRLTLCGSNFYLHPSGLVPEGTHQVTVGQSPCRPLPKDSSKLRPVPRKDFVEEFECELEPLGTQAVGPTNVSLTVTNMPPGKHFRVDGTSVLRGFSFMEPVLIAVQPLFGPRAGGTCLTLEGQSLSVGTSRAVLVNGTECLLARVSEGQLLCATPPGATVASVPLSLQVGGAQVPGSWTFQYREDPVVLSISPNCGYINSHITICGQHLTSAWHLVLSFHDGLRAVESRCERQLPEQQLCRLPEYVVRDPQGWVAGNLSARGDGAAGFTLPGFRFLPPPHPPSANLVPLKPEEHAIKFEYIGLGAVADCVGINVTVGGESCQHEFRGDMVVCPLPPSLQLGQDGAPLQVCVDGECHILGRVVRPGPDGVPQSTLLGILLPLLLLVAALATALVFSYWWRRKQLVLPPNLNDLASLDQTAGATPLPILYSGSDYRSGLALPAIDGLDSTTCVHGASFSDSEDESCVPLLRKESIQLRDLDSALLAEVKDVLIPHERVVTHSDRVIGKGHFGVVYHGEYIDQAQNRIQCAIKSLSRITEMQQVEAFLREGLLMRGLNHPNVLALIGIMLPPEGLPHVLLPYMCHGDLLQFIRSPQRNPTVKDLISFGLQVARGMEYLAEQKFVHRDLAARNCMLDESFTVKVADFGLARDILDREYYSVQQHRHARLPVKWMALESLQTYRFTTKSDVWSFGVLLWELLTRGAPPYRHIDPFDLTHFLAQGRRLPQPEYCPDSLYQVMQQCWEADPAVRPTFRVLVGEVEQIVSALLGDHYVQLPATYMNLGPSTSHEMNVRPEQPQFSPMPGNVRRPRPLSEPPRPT

`CN1CCN(c2ccc(OC(F)(F)F)c(Nc3ncc4c(n3)-c3c(c(C(N)=O)nn3CCO)CC4)c2)CC1` [ONVANSERTIB] gave an IC50 [1] of over 10 µM, a clearance [2] of 2.36 L/h/kg and an IC50 (A-375) of 0.04 µM. The IC50 (NCI-H838) was 0.119 µM, the IC50 [3] was 0.036 µM and the IC50 [4] was over 10 µM. The IC50 (NCI-H526) was 0.031 µM, the IC50 (1A9/ptx-22) was 0.065 µM and the inhibition (Casein kinase 2) was 89.7%. For the same compound, the IC50 (NALM-6) was 0.061 µM, the IC50 (COLO 205) was 0.032 µM and the IC50 [5] was 0.068 µM. For the same compound, the Cmax [6] was 1.2 µM, the Activity (U2OS [7]) was “Active” and the Activity (A2780 [8]) was “Dose-Dependent Effect”. It also gave an Activity [9] of 87%, an Activity [10] of 69% and a clearance [11] of 0.672 L/h/kg. For the same compound, the Activity [12] was 118%, the Activity (U2OS [13]) was 13% and the IC50 (HCC1937) was 0.595 µM. The Activity (NHDF) was “Toxic”, the Activity [14] was 42% and the IC50 (NCI-H889) was 0.135 µM. For the same compound, the IC50 [15] was 0.093 µM, the IC50 (SN12C) was 0.062 µM and the Activity (A2780 [16]) was “Dose-Dependent Effect”. It also gave an IC50 [17] of over 10 µM, an IC50 [18] of 0.022 µM and a Cmax [19] of 1.7 µM.
